Laboratory results published in ChEMBL document CHEMBL3813699, “Structure-Activity Relationships of a Diverse Class of Halogenated Phenazines That Targets Persistent, Antibiotic-Tolerant Bacterial Biofilms and Mycobacterium tuberculosis” (J Med Chem, 2016).
≈ marks a conversion by molar mass, not a printed value.

Columns and labels:
[1] = test system: Staphylococcus aureus; assay: Antibiofilm activity against methicillin-resistant Staphylococcus aureus isolate 2 assessed as biofilm eradication incubated for 24 hrs by CBD assay; type: functional; details: for MBC: Staphylococcus aureus, isolate 2, 24 h
How it was run: (§1)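 Calgary Biofilm Device: pegs inoculated with mid-log culture diluted 1,000-fold in TSB + 0.5% glucose, 24 h 37 °C; washed pegs challenged with 2-fold dilutions 24 h 37 °C; pegs moved to fresh TSBG 24 h; MBEC = lowest concentration leaving no turbidity; 2–6 independent experiments.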

[2] = test system: Mycobacterium tuberculosis; assay: Antibacterial activity against Mycobacterium tuberculosis H37Ra ATCC 25177 after 7 days by two-fold serial dilution method; type: functional; details: H37Ra ATCC 25177, 168 h
[3] = test system: Staphylococcus epidermidis; assay: Antibacterial activity against methicillin-resistant Staphylococcus epidermidis ATCC 35984 assessed as biofilm eradication incubated for 24 hrs by CBD assay; type: functional; details: for MBC: Staphylococcus epidermidis, ATCC 35984, 24 h; how it was run: as §1
[4] = test system: Staphylococcus aureus; assay: Antibacterial activity against methicillin-resistant Staphylococcus aureus clinical isolate 2 incubated for 16 hrs by broth microdilution method in presence of tiron; type: functional; details: isolate 2, 16 h
[5] = test system: Staphylococcus aureus; assay: Antibacterial activity against methicillin-resistant Staphylococcus aureus BAA-1707 incubated for 16 to 18 hrs by broth microdilution method; type: functional
[6] = test system: Staphylococcus aureus; assay: Antibiofilm activity against methicillin-resistant Staphylococcus aureus BAA-1707 assessed as biofilm eradication incubated for 24 hrs by CBD assay; type: functional; how it was run: as §1
[7] = test system: Enterococcus faecium; assay: Antibacterial activity against vancomycin-resistant Enterococcus faecium ATCC 700221 incubated for 16 to 18 hrs by broth microdilution method; type: functional
[8] = test system: Enterococcus faecium; assay: Antibiofilm activity against […]-resistant Enterococcus faecium ATCC 700221 assessed as biofilm eradication incubated for 24 hrs by CBD assay; type: functional; details: for MBC: Enterococcus faecium, ATCC 700221, 24 h; how it was run: as §1
[9] = test system: HeLa; assay: Cytotoxicity against human HeLa cells after 24 hrs by LDH release assay; type: cell-based
How it was run: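 HeLa in DMEM + 10% FBS, 37 °C 5% CO2, at 70–80% confluence treated with 25, 50, 100 µM for 24 h; DMSO vehicle; Triton X-100 2% v/v max-LDH control, medium-only negative; supernatant with LDH reaction mix 30 min room temperature, stopped, absorbance 490 nm.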

[10] = Induction of hemolysis in human RBC at 200 uM incubated for 1 hr; type: cell-based, Erythrocyte; details: red blood cells, read-out: Activity
How it was run: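 Human RBCs (EDTA), washed three times in Tris-buffered saline pH 7.2; 2% hRBC with compound at final 200 µM, 1 h 37 °C; supernatant OD405; % hemolysis relative to DMSO (0%) and Triton X (100%).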

[11] = test system: Staphylococcus aureus; assay: Antibiofilm activity against methicillin-resistant Staphylococcus aureus BAA-44 assessed as biofilm eradication incubated for 24 hrs by CBD assay; type: functional; how it was run: as §1
[12] = test system: Staphylococcus aureus; assay: Antibacterial activity against methicillin-resistant Staphylococcus aureus clinical isolate 2 incubated for 16 hrs by broth microdilution method in presence of Fe2+; type: functional; details: isolate 2, 16 h
[13] = test system: Staphylococcus epidermidis; assay: Antibacterial activity against methicillin-resistant Staphylococcus epidermidis ATCC 35984 incubated for 16 to 18 hrs by broth microdilution method; type: functional
[14] = test system: Staphylococcus aureus; assay: Antibacterial activity against methicillin-resistant Staphylococcus aureus clinical isolate 2 incubated for 16 to 18 hrs by broth microdilution method; type: functional
[15] = Aqueous solubility of compound in media after 16 hrs; type: physicochemical
[16] = test system: Staphylococcus aureus; assay: Antibacterial activity against methicillin-resistant Staphylococcus aureus clinical isolate 2 incubated for 16 hrs by broth microdilution method; type: functional; details: isolate 2, 16 h
[17] = test system: Staphylococcus epidermidis; assay: Antibacterial activity against Staphylococcus epidermidis ATCC 12228 incubated for 16 to 18 hrs by broth microdilution method; type: functional
[18] = Dissociation constant, pKa of compound; type: physicochemical
[19] = test system: Staphylococcus aureus; assay: Antibacterial activity against methicillin-resistant Staphylococcus aureus BAA-44 incubated for 16 to 18 hrs by broth microdilution method; type: functional
[20] = test system: Staphylococcus aureus; assay: Antibacterial activity against methicillin-resistant Staphylococcus aureus clinical isolate 2 incubated for 16 hrs by broth microdilution method in presence of Cu2+; type: functional; details: isolate 2, 16 h
[21] = test system: Staphylococcus aureus; assay: Ratio of MIC for methicillin-resistant Staphylococcus aureus clinical isolate 2 in absence and presence of Cu2+; type: functional
[22] = test system: Staphylococcus epidermidis; assay: Antibacterial activity against Staphylococcus epidermidis ATCC 12228 incubated for 16 to 20 hrs by broth microdilution method; type: functional
[23] = test system: Staphylococcus aureus; assay: Antibacterial activity against Staphylococcus aureus ATCC 25923 incubated for 16 to 20 hrs by broth microdilution method; type: functional
[24] = test system: Staphylococcus aureus; assay: Ratio of MIC for methicillin-resistant Staphylococcus aureus clinical isolate 2 in absence and presence of tiron; type: functional; parameters: scale not given here
[25] = Metal chelating activity assessed as soluble Cu2+-compound complex formation by UV-vis spectroscopic analysis; type: physicochemical
How it was run: (§2)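 UV-vis monitoring after adding 0.5 equivalents CuSO4 or ammonium iron(II) sulfate to stirred 10 mM ligand in DMSO; Cu stoichiometry from free ligand remaining after 2 h room-temperature stirring with varying CuSO4 in methanol, filtered, redissolved in DMSO, A440 against calibration curve.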

[26] = Metal chelating activity assessed as soluble Fe2+-compound complex formation by UV-vis spectroscopic analysis; type: physicochemical; how it was run: as §2

| Structure (SMILES) | MBEC [1] | MBC [1] | MIC [2] | MBEC [3] | MBC [3] | MIC [4] | MIC [5] | MIC [7] | MBC [8] | IC50 [9] | hemolysis at 1 h, 200 µM [10] | MIC [12] | MIC [13] | MIC [14] | MIC [16] | MIC [17] | MIC [19] | MIC [20] | other results |
| --- | --- | --- | --- | --- | --- | --- | --- | --- | --- | --- | --- | --- | --- | --- | --- | --- | --- | --- | --- |
| Oc1ccc(I)c2nc3cc(Cl)c(Cl)cc3nc12 | 37.5 µM | 25 µM (≈ 9.77 µg/mL) | 3.13 µM (≈ 1.22 µg/mL) | 75 µM | 9.38 µM (≈ 3.67 µg/mL) | 0.2 µM | 0.15 µM (≈ 0.0586 µg/mL) | 3.13 µM (≈ 1.22 µg/mL) | 3.13 µM (≈ 1.22 µg/mL) | > 100 µM | 1.4% | 3.13 µM | 0.78 µM (≈ 0.305 µg/mL) | 0.39 µM (≈ 0.152 µg/mL) |  |  |  |  | MBEC [6]: >200 µM; MBC ([6]; Staphylococcus aureus, BAA-1707, 24 h): 75 µM (≈ 29.3 µg/mL); MBEC [11]: >200 µM; MBC ([11]; Staphylococcus aureus, BAA-44, 24 h): 75 µM (≈ 29.3 µg/mL); solubility at 16 h [15]: 200 µM (≈ 78.2 µg/mL) |
| Oc1ccc(Br)c2nc3cc(Cl)c(Cl)cc3nc12 |  |  | 3.13 µM (≈ 1.08 µg/mL) | 100 µM | 37.5 µM (≈ 12.9 µg/mL) |  | 0.3 µM (≈ 0.103 µg/mL) | 6.25 µM (≈ 2.15 µg/mL) | 100 µM (≈ 34.4 µg/mL) | > 100 µM | 2.7% |  | 1.56 µM (≈ 0.537 µg/mL) | 0.78 µM (≈ 0.268 µg/mL) | 0.78 µM (≈ 0.268 µg/mL) | 3.13 µM (≈ 1.08 µg/mL) | 1.17 µM (≈ 0.402 µg/mL) |  | MBEC [8]: 25 µM; pKa [18]: 8.42; solubility at 16 h [15]: 200 µM (≈ 68.8 µg/mL) |
| Oc1c(Cl)cc(Br)c2nc3cc(Br)c(Br)cc3nc12 | 25 µM | 25 µM (≈ 11.7 µg/mL) |  | 3.13 µM | 1.56 µM (≈ 0.729 µg/mL) | 0.2 µM |  | 0.39 µM (≈ 0.182 µg/mL) |  | > 100 µM | 2.1% |  | 0.3 µM (≈ 0.14 µg/mL) | 12.5 µM (≈ 5.84 µg/mL) | 3.13 µM (≈ 1.46 µg/mL) | 0.08 µM (≈ 0.0374 µg/mL) | 25 µM (≈ 11.7 µg/mL) | > 100 µM |  |
| CN(C)[C@@H]1C(O)=C(C(N)=O)C(=O)[C@@]2(O)C(O)=C3C(=O)c4c(O)cccc4[C@@](C)(O)[C@H]3C[C@@H]12 [TETRACYCLINE] |  |  |  |  |  |  |  |  |  |  |  | 18.8 µM |  |  | 1.17 µM (≈ 0.52 µg/mL) |  |  | 1.56 µM | Ratio [21]: <2 |
| Oc1c(Br)ccc2nc3ccccc3nc12 |  |  |  |  |  |  |  |  |  |  |  |  |  |  |  |  |  |  | MIC [22]: 1.7 µg/mL (≈ 6.18 µM); MIC [23]: 6.25 µM (≈ 1.72 µg/mL) |
| Oc1cccc2cccnc12 [OXYQUINOLINE] |  |  |  |  |  | > 100 µM |  |  |  |  |  | 6.25 µM |  |  | 6.25 µM (≈ 0.907 µg/mL) |  |  | 3.13 µM | Ratio [21]: <2; Ratio [24]: 16 |
| Cc1ccc2c(Br)cc(Br)c(O)c2n1 [BROQUINALDOL] | 188 µM | 23.5 µM (≈ 7.45 µg/mL) | 25 µM (≈ 7.92 µg/mL) | 93.8 µM | 9.38 µM (≈ 2.97 µg/mL) |  | 0.78 µM (≈ 0.247 µg/mL) | 2.35 µM (≈ 0.745 µg/mL) | 2 µM (≈ 0.634 µg/mL) | > 100 µM |  |  | 0.3 µM (≈ 0.0951 µg/mL) |  |  | 0.78 µM (≈ 0.247 µg/mL) | 0.78 µM (≈ 0.247 µg/mL) |  | Activity [25]: Active; Activity [26]: Active; MBEC [8]: 1.5 µM |
